Compound activity (PubChem)
UPR CHOP act: apoptotic UPR (CHOP) activation; CHO-CHOP luciferase reporter, luminescence; percent of tunicamycin response over DMSO baseline; activation, % at 10 µM; 330,000 tested, 0.34% active; AID 449763;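 active = at 10 µM dose, activation of 40% or more, normalized to positive control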
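Dosing – one dose, 10 µM in 0.5% DMSO · System – CHO-CHOP cells, stable luciferase reporter of PERK-eIF2a-CHOP signalling · Input – 500 cells/well · Control set – tunicamycin 10 µg/mL final as positive, DMSO-only wells as negative · Timing – 6 h compound treatment, 37 °C · Measure – % activation vs tunicamycin · Technique – luminescence read with Steady-Glo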
XBP1 UPR activ: activators of adaptive arm of unfolded protein response (XBP1). 330,000 tested, 0.33% active. AID 463104. activation, % at 20 µM. CHO-XBP1 luciferase reporter, IRE1-XBP1 UPR activation, luminescence; percent of tunicamycin response, DMSO as zero;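 active = versus positive control, 20 µM dose yields 30% or more activation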
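Signal: luciferase luminescence; Assay system: CHO-XBP1 luciferase reporter cells; Amount: one thousand reporter cells per well; Dosing: 20 µM single concentration, DMSO 1%; Benchmarks: high control tunicamycin 10 µg/mL final, low control DMSO vehicle only; Schedule: 6 h compound exposure at 37 °C, 5% CO2; Evaluation: percent activation relative to tunicamycin reference.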
tim10-1 inh: growth inhibitors of tim10-1 mutant yeast. 330,000 tested, 2.2% active. S. cerevisiae tim10-1 ts strain growth, BacTiter-Glo, 24 h. inhibition, % at 20 µM;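 active = inhibition of at least 40%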;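 also: mutant grown at 25 °C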
TIM10 inh: inhibits growth of TIM10 yeast strain | S. cerevisiae TIM10 strain growth, BacTiter-Glo luminescence, 24 h | inhibition, % at 10 µM | 330,000 tested, 1.4% active | AID 463195;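 active = inhibition of 40% or more at the single tested concentration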;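 also: wild-type TIM10 isogenic control strain grown at permissive 25 °C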
tim23-1 inh: tim23-1 yeast growth inhibition; S. cerevisiae tim23-1 growth, BacTiter-Glo luminescence, 24 h; 330,000 tested, 1.3% active; inhibition, % at 20 µM;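 active = growth inhibition of the mutant yeast at or above 50%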;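 also: temperature-sensitive mutant grown at 25 °C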
TIM10 conf: TIM10 yeast growth inhibition, confirmed; shares compounds with TIM10 inh; AID 463215; S. cerevisiae tim10 strain growth, BacTiter-Glo luminescence, 24 h; 4,600 tested, 63% active; inhibition, % at 10 µM;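 active = inhibition of yeast growth at or above a set limit in either of two replicates at 10 µM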; also: this counterscreen used the strain with wild-type TIM10
Numbers stand for hits. Only some compounds are listed: those with a hit (about 3.9% of all), similar ones and a draw of the others.

For COc1ccc(/C=C2\CCC(C3CCCC3)C2=O)cc1Cn1cccn1 (centres undefined) the results were UPR CHOP act inactive, XBP1 UPR activ inactive, tim10-1 inh inactive, TIM10 inh inactive and tim23-1 inh inactive.
For O=C(N/N=C/c1ccncc1)c1cc2c(ccc3ccccc32)o1 the results were UPR CHOP act inactive, XBP1 UPR activ inactive, tim10-1 inh inactive, TIM10 inh 47.4, tim23-1 inh inactive and TIM10 conf 33.5.
Screening O=C(COc1ccc(Cl)cc1Cl)NNC(=S)Nc1ccc(F)cc1 returned UPR CHOP act inactive, XBP1 UPR activ inactive, tim10-1 inh inactive, TIM10 inh 45.1, tim23-1 inh inactive and TIM10 conf 37.7.
Screening COCCC1CCCCN1C(=O)c1ccc2nc(Cc3ccccc3F)oc2c1 (centres undefined) returned UPR CHOP act inactive, XBP1 UPR activ inactive, tim10-1 inh inactive, TIM10 inh inactive and tim23-1 inh inactive.
For COc1ccc(S(=O)(=O)Nc2ccccc2C(=O)N2CCOCC2)cc1Br the results were UPR CHOP act inactive, XBP1 UPR activ inactive, tim10-1 inh inactive, TIM10 inh inactive and tim23-1 inh inactive.
`Cn1c(N/N=C/c2cccs2)cc(=O)n(C)c1=O` gave UPR CHOP act inactive, XBP1 UPR activ inactive, tim10-1 inh inactive, TIM10 inh inactive and tim23-1 inh inactive.
COCC(=O)N[C@@H]1c2cc(OC)c(OC)cc2C[C@H]1OCc1ccccc1 was read as UPR CHOP act inactive, XBP1 UPR activ inactive, tim10-1 inh inactive, TIM10 inh inactive and tim23-1 inh inactive.
O=C(NC(=S)N(CCCCO)C1CCCCC1)c1sc2ccccc2c1Cl was read as UPR CHOP act inactive, XBP1 UPR activ inactive, tim10-1 inh inactive, TIM10 inh 43, tim23-1 inh inactive and TIM10 conf inactive.
Oc1ccc(/C=N/Nc2ccnc3cc(Cl)ccc23)c(O)c1O was read as UPR CHOP act inactive, XBP1 UPR activ inactive, tim10-1 inh inactive, TIM10 inh inactive and tim23-1 inh inactive.
Screening CCOC(=O)CSc1nnc(-c2ccoc2C)n1-c1ccc(OCC)cc1 returned UPR CHOP act inactive, XBP1 UPR activ inactive, tim10-1 inh inactive, TIM10 inh 45.4, tim23-1 inh inactive and TIM10 conf inactive.
CSc1ccccc1OCc1cc(C(=O)NCCC2=CCCCC2)no1 was read as UPR CHOP act inactive, XBP1 UPR activ inactive, tim10-1 inh inactive, TIM10 inh inactive and tim23-1 inh inactive.
Screening O=C(/C=C/c1ccccc1)NNc1ccc(Cl)cc1 returned UPR CHOP act inactive, XBP1 UPR activ inactive, tim10-1 inh inactive, TIM10 inh 43.7, tim23-1 inh inactive and TIM10 conf 47.5.
`Cc1cc(N(CC(=O)NC(C)C)S(C)(=O)=O)ccc1Br` gave UPR CHOP act inactive, XBP1 UPR activ inactive, tim10-1 inh inactive, TIM10 inh inactive and tim23-1 inh inactive.
For CCOc1ccccc1OCC(=O)Nc1ccc(N2CCOCC2)cc1N1CCOCC1 the results were UPR CHOP act inactive, XBP1 UPR activ inactive, tim10-1 inh inactive, TIM10 inh inactive and tim23-1 inh inactive.
Cc1cc(C)c(NC(=O)C2CCCN2CCOC(=O)c2cccc([N+](=O)[O-])c2)c(C)c1 (centres undefined) was read as UPR CHOP act inactive, XBP1 UPR activ inactive, tim10-1 inh inactive, TIM10 inh 41, tim23-1 inh inactive and TIM10 conf inactive.
`O=S(=O)(c1ccc2c(c1)OCCO2)N1CCN(Cc2ccccc2)CC1` gave UPR CHOP act inactive, XBP1 UPR activ inactive, tim10-1 inh inactive, TIM10 inh 43, tim23-1 inh inactive and TIM10 conf inactive.
For CNc1ncc(C(=O)c2ccc(Cl)c(Cl)c2)s1 the results were UPR CHOP act inactive, XBP1 UPR activ inactive, tim10-1 inh inactive, TIM10 inh 55.0, tim23-1 inh inactive and TIM10 conf inactive.
For Cc1ccc(-n2cc(CNCCCn3cccn3)c(-c3cccc(C)c3)n2)cc1 the results were UPR CHOP act inactive, XBP1 UPR activ inactive, tim10-1 inh inactive, TIM10 inh inactive and tim23-1 inh inactive.
